Laboratory results published in PubChem BioAssay.
Calls of active or inactive are those of the source.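 How the source made its calls, unless noted: active means inhibition at or above 50% relative to wild type and mutant plate controls; inactive means inhibition below 50%.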

Experiments:
[1] = inhibitors of TNFa-induced NFkB p65 translocation, primary screen, imaging, HUVEC, MLSMR starter and 10KST1 sets (AID 438;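 active means inhibition above 20% together with a positive visual image hit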;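 further: compound added about 3h40 before a 20 min TNFalpha stimulation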;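 on inhibition: signal is the nuclear over cytoplasmic p65 intensity ratio per well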); conditions: HUVEC TNFa-induced p65 nuclear translocation; cell count: measured here: nuclei count (cytotoxicity indicator), at 2.08 µM; inhibition: at 2 µM, stronger effect = higher value, 0% TNFa-plus-vehicle, 100% no-TNFa wells
[2] = endothelial E-selectin expression blockers – imaging, HUVEC, immunofluorescence, MLSMR starter and 10KST1 sets, primary screen (AID 487;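 active means visually confirmed hit in the image check and inhibition above 20%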;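 on inhibition: signal is fraction of cell area covered by stained E-selectin grains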;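 on nuclei count: 100% = median nuclei count of all wells on the same plate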); conditions: HUVEC TNFalpha-induced E-selectin immunofluorescence imaging, at 2 µM; inhibition: stronger effect = higher value; nuclei count: measured here: cell number, toxicity
[3] = Primary imaging screen for DUSP6 inhibitors that restore phospho-Erk in transfected HeLa cells, chemical complementation (AID 609;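 active means compounds giving at least 50% inhibition in the cell-based MKP-3 phosphatase rescue imaging test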;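 on inhibition: phospho-Erk level distribution per well compared with pooled transfected vehicle control wells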); conditions: HeLa MKP-3 transfected, phospho-Erk imaging KS statistic, at 10 µM, cells stimulated with TPA for 15 min
[4] = target: Dual specificity protein phosphatase 6 (Homo sapiens) (UniProt Q16828); experiment: as above; conditions: HeLa MKP-3 transfected, phospho-Erk imaging KS statistic; at 10 µM; stronger effect = higher value; cells stimulated with TPA for 15 min
[5] = target: Voltage-gated potassium channel subunit beta-2 (Rattus norvegicus) (UniProt P62483); experiment: inhibitors of rat Kvbeta2 reductase activity – biochemical, NADPH fluorescence, primary screen (AID 622;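 active means fluorescence slope higher than the sample average by over 3 SD, cut at about -0.22 in these data, passing the limit was not always enough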;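 further: slope of raw intensity against log time taken from 70 to 1610 s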); conditions: recombinant KvBeta, 4-cyanobenzaldehyde reduction, at 10 µM, stronger effect = higher value
[6] = target: Voltage-gated potassium channel subunit beta-2 (Rattus norvegicus) (UniProt P62483); experiment: enhancers of rat Kvbeta2 NADPH turnover – biochemical, NADPH fluorescence, primary screen (AID 623;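 active means NADPH fluorescence slope more negative than the mean of all samples by about 3 SD, 99.7% confidence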;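 further: fluorescence intensity change per second fitted from 20 to 320 s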); conditions: Recombinant KvBeta, NADPH fluorescence decrease slope, 10 min; at 10 µM; stronger effect = lower value
[7] = target: Alpha-2C adrenergic receptor (Homo sapiens) (UniProt P18825); experiment: compounds altering alpha2C-coupled GIRK flux – cell-based, HEK293 alpha2C/GIRK1/2, thallium flux, primary screen (AID 624;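 active means fluorescence slope after compound addition differing from the mean of all screened samples at 99.7% confidence, in either direction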;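 further: slope of fluorescence ratio to pre-addition baseline per second over 15 to 24 s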); conditions: thallium flux BTC fluorescence, at 10 µM, actives lie on both sides
[8] = inhibitors of larval lipid processing in zebrafish, primary screen, whole organism, PED6 fluorescence, gall bladder and intestine (AID 686;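 active means a full or partial loss of lipid-probe fluorescence in the fish gall bladder, intestine or both, judged by eye; inactive means no fluorescence loss, or compound toxic to the fish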;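 further: larvae 5 to 7 days old with five fish per well; signal comes from phospholipase A2 cleavage of quenched PED6 carried via bile; overnight exposure to compound and PED6 before scoring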); conditions: Zebrafish larvae PED6 lipid processing, fluorescence scoring; screened at 20 µM (by protocol)
Summary of the method: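 System: live zebrafish larvae aged 5-7 days, whole organism; measure: graded gall bladder and intestinal fluorescence inhibition per well; incubation: overnight exposure; reagent: ingested quenched lipid PED6 at 100 nM; signal: By-eye fluorescence microscopy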

[9] = loss of swimming-algae plug formation – whole organism, Chlamydomonas reinhardtii, WT vs cilia-less mutant, absorbance, 96-well, primary screen (AID 463189); conditions: Chlamydomonas reinhardtii gravitaxis, OD600 absorbance, 2 days; at 10 µM; stronger effect = higher value;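 further: 0% = wild type cc124 cells in DMSO and 100% = ciliumless bld1 mutant cells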
[10] = measured here: cell density z-score
[11] = measured here: nuclear c-Myc green intensity z-score
[12] = measured here: nuclear pErk red intensity z-score, stronger effect = higher value

Chain of Dual specificity protein phosphatase 6 (Homo sapiens) (Q16828 whole entry, looked up): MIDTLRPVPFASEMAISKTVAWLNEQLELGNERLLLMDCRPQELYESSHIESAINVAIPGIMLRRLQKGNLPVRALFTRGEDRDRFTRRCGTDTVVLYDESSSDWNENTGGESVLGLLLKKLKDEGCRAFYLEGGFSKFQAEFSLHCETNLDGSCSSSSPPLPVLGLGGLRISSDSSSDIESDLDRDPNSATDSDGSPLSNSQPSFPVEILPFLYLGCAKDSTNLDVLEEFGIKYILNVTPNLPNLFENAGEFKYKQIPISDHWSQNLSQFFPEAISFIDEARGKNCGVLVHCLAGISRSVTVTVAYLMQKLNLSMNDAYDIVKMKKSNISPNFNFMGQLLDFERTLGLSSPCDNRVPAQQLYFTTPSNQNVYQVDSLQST
Chain of Voltage-gated potassium channel subunit beta-2 (Rattus norvegicus) (P62483 whole entry, looked up): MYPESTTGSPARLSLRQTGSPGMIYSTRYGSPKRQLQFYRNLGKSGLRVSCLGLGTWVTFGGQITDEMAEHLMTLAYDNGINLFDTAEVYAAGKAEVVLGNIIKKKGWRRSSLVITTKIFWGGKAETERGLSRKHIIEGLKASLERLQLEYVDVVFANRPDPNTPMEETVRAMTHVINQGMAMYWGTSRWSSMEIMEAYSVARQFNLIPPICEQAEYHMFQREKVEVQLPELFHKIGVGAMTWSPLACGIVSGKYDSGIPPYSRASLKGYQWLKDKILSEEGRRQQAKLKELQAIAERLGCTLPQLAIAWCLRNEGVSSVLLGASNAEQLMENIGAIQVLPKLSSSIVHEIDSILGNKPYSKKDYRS
Chain of Alpha-2C adrenergic receptor (Homo sapiens) (P18825 whole entry, looked up): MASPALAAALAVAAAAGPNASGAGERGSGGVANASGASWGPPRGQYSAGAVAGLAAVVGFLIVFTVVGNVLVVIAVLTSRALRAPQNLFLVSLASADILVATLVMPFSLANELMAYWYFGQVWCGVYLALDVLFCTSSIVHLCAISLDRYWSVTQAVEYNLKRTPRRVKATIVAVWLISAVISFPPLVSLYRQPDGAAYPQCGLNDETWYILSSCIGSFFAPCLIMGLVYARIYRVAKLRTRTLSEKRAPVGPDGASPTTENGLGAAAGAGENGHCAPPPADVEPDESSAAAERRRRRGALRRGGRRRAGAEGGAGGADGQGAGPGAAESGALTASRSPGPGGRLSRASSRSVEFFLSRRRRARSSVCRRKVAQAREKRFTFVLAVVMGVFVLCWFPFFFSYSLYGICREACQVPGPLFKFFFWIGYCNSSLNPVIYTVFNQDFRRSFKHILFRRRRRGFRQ

| Structure (SMILES) | cell count [1] | inhibition [1] | inhibition [2] | nuclei count [2] [%] | z-score [3, 10] | z-score [3, 11] | z-score [3, 12] | inhibition [4] | fluorescence slope [5] | NADPH fluorescence slope [6] | slope [7] | outcome [8] | inhibition [9] |
| --- | --- | --- | --- | --- | --- | --- | --- | --- | --- | --- | --- | --- | --- |
| COc1ccc(CCNC(=O)c2ccc(=O)[nH]n2)cc1OC | 452 | -9.3% (inactive) | -124% (inactive) | 113 | -0.121 | -0.331 | -0.384 | 7.48% (inactive) | -0.517 (inactive) | -0.000115 (inactive) | 0.00414 (inactive) | inactive | 1.24% (inactive) |
| c1ccc2c(c1)NC(c1ccncc1)n1c-2nc2ccccc21 (stereo not given) | 301 | 5% (inactive) | -118% (inactive) | 108 | -1.27 | 1.48 | 0.784 | -2.91% (inactive) | -0.384 (inactive) | -5.4e-05 (inactive) | 0.00501 (inactive) | inactive | -2.42% (inactive) |
| CCOC(=O)CCc1c(C)c(C#N)c2[nH]c3ccccc3n2c1=O | 536 | -1.4% (inactive) | -8.6% (inactive) | 82.5 | -0.186 | -0.0675 | -0.0374 | 15.9% (inactive) | -0.617 (inactive) | -3.7e-05 (inactive) | 0.00416 (inactive) | active; weak signal in gallbladder and intestine | 18.4% (inactive) |
| COC(=O)C(NC(C)=O)(Nc1ccc(Br)cc1)C(=O)OC | 485 | -1.7% (inactive) | -127% (inactive) | 153 | 0.275 | 0.746 | -1.04 | 18.2% (inactive) | -0.537 (inactive) | -1.5e-05 (inactive) | 0.00456 (inactive) | inactive | -10.2% (inactive) |
| CCOC(=O)CSc1nc2ccccc2c(=O)n1C | 636 | -9.5% (inactive) | -24.4% (inactive) | 170 | -0.479 | 1.67 | 1.83 | -5.89% (inactive) | -0.523 (inactive) | -3.8e-05 (inactive) | 0.00573 (inactive) | inactive | -11.1% (inactive) |
| COc1ccc(C(=O)N/C(N)=N/c2nc3ccccc3o2)cc1 | 557 | -12.2% (inactive) | -140% (inactive) | 137 | 0.0574 | 0.314 | 0.889 | -3.97% (inactive) | -0.499 (inactive) | -3.2e-05 (inactive) | 0.0048 (inactive) | inactive | 14.5% (inactive) |
| O=C(CN1C(=O)c2ccccc2S1(=O)=O)c1ccccc1 | 567 | -7.2% (inactive) | 39.2% (inactive) | 193 | 0.246 | 1.04 | -0.287 | 7.73% (inactive) | -0.511 (inactive) | -9e-05 (inactive) | 0.005 (inactive) | inactive | -6.59% (inactive) |
| CCC1(C)Cc2c(sc3c2c(=O)n(C)c2nnc(SCC(=O)c4ccc(Cl)cc4)n32)CO1 (stereo not given) | 559 | -2.6% (inactive) | -61.6% (inactive) | 121 | -1.48 | 3.25 | -1.65 | 9.82% (inactive) | -0.37 (inactive) | 2e-05 (inactive) | 0.00685 (inactive) | inactive | -10.8% (inactive) |
| COc1ccccc1C1/C(=C(/O)c2cnn(-c3ccccc3)c2C)C(=O)C(=O)N1CCN(C)C (stereo not given) | 498 | -0.5% (inactive) | -189% (inactive) | 132 | 0.414 | -0.415 | -0.719 | 10.5% (inactive) | -0.558 (inactive) | -7e-05 (inactive) | 0.00448 (inactive) | inactive; toxic | -1.15% (inactive) |
| CN1c2ccccc2N(C)C1c1c(O)ccc2ccccc12 | 340 | -22% (inactive) | -387% (inactive) | 180 | 0.38 | -1.52 | 0.412 | -2.07% (inactive) | -0.407 (inactive) | -4.1e-05 (inactive) | 0.00586 (inactive) | inactive | 1.66% (inactive) |
| CC(C)c1cc(NCCCN2CCOCC2)n2c(nc3ccccc32)c1C#N | 548 | -21.3% (inactive) | -6.2% (inactive) | 155 | 1.24 | -0.267 | -1.5 | 6.51% (inactive) | -0.342 (inactive) | -1.7e-06 (inactive) | 0.00382 (inactive) | inactive | 5.12% (inactive) |
| Cc1c(/C(O)=C2\C(=O)C(=O)N(CCCN(C)C)C2c2ccccc2)cnn1-c1ccccc1 (stereo not given) | 528 | 1.1% (inactive) | -134% (inactive) | 139 | -0.232 | 0.596 | 1.69 | 1.6e-07% (inactive) | -0.579 (inactive) | -2.7e-05 (inactive) | 0.00616 (inactive) | inactive | -16.4% (inactive) |
| O=C1[C@@H]2[C@H](C(=O)N1n1cnnc1)[C@H]1C=C[C@@H]2C1 | 618 | -4.3% (inactive) | -49.4% (inactive) | 143 | -1.23 | -0.0869 | -0.601 | 4.25% (inactive) | -0.529 (inactive) | -6.9e-05 (inactive) | 0.00514 (inactive) | inactive | 13.5% (inactive) |
| O=C(CC(c1ccccc1)c1ccco1)N1CCOCC1 (stereo not given) | 294 | -28.3% (inactive) | -96.2% (inactive) | 84.1 | -0.599 | 0.143 | -0.229 | 14% (inactive) | -0.429 (inactive) | -4.9e-05 (inactive) | 0.00649 (inactive) | inactive | -5.11% (inactive) |
| COc1ccc(OCC(=O)N2CCN(C(=O)c3cccc4ccccc34)CC2)cc1 | 413 | -2.6% (inactive) | -293% (inactive) | 133 | -0.479 | 0.976 | -0.768 | 3.66% (inactive) | -0.448 (inactive) | -1.4e-05 (inactive) | 0.00599 (inactive) | inactive | 0.794% (inactive) |
| COCCNc1oc(-c2ccc(Cl)cc2)nc1C#N | 465 | -6.3% (inactive) | -25.2% (inactive) | 161 | 1.04 | -0.285 | -0.188 | 2.46% (inactive) | -0.17 (inactive) | 9.3e-06 (inactive) | 0.00534 (inactive) | inactive | 10.6% (inactive) |
| COc1cccc(C2/C(=C(/O)c3cnn(-c4ccccc4)c3C)C(=O)C(=O)N2CCN(C)C)c1OC (stereo not given) | 502 | 6.3% (inactive) | -119% (inactive) | 152 | -0.295 | 0.206 | -1.1 | -7.01% (inactive) | -0.506 (inactive) | -2.1e-05 (inactive) | 0.00541 (inactive) | inactive | 8.54% (inactive) |
| COc1ccc2[nH]c(C)c(C(=O)CN3CCN(C(=O)c4ccco4)CC3)c2c1 | 567 | -7.1% (inactive) | -4.8% (inactive) | 165 | -1.11 | -0.714 | 0.0705 | -7.01% (inactive) | -0.311 (inactive) | -8.4e-06 (inactive) | 0.00523 (inactive) | inactive | -1.6% (inactive) |
| CCOC(=O)c1c(CN2CCCCC2)oc2ccc(OC)cc12 | 344 | -9.3% (inactive) | -46.9% (inactive) | 142 | 0.114 | 0.591 | 0.702 | -7.01% (inactive) | -0.416 (inactive) | -0.000135 (inactive) | 0.00729 (inactive) | inactive | 4.54% (inactive) |
| Cc1cccn2c(=O)c3cc(C#N)c(=N)n(Cc4ccncc4)c3nc12 | 604 | -18.3% (inactive) | -96.5% (inactive) | 165 | 0.463 | -1.24 | 0.303 | -4.27% (inactive) | -0.479 (inactive) | -4.2e-05 (inactive) | 0.00367 (inactive) | inactive | -9.33% (inactive) |
